Test results taken from ChEMBL document CHEMBL4393724, “Betulin-1,4-quinone hybrids: Synthesis, anticancer activity and molecular docking study with NQO1 enzyme” (Eur J Med Chem, 2019).
Active and inactive are the calls of the source. The calls are words filed in the database; no cut-off is given here.

Key:
MDA-MB-231 = experiment: Antiproliferative activity against human MDA-MB-231 cells assessed as reduction in cell viability incubated for 72 hrs by WST1 assay; type: functional, cell-based
MCF7 [1] = experiment: Antiproliferative activity against human MCF7 cells assessed as reduction in cell viability incubated for 72 hrs by WST1 assay; type: functional, cell-based
Summary of the method: (§1)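 Cells held at 37 °C under 5% CO2 and seeded at 5 × 10^4 cells/well in DMEM with 10% FCS plus streptomycin and penicillin. Compounds were dissolved in DMSO and exposed for 72 h. WST-1 formazan was read at 450 nm. IC50 was derived from the mean ± SD of at least three independent experiments run in triplicate. Cisplatin served as reference.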

SNB-19 = experiment: Antiproliferative activity against human SNB19 cells assessed as reduction in cell viability incubated for 72 hrs by WST1 assay; type: functional, cell-based
T47D = experiment: Antiproliferative activity against human T47D cells assessed as reduction in cell viability incubated for 72 hrs by WST1 assay; type: functional, cell-based
C32 [2] = experiment: Antiproliferative activity against human C32 cells assessed as reduction in cell viability incubated for 72 hrs by WST1 assay; type: functional, cell-based; summary of the method: as §1
A549 [3] = experiment: Antiproliferative activity against human A549 cells assessed as reduction in cell viability incubated for 72 hrs by WST1 assay; type: functional, cell-based; summary of the method: as §1
COLO-829 = experiment: Antiproliferative activity against human COLO829 cells assessed as reduction in cell viability incubated for 72 hrs by WST1 assay; type: functional, cell-based
[4] = molecular target: NAD(P)H dehydrogenase [quinone] 1 (Homo sapiens) (UniProt P15559); experiment: Inhibition of NQO1 in human A549 cells assessed as decrease in of histone H3 expression at 0.5 times of IC50 incubated for 24 hrs by RT-PCR; type: cell-based
Sequence of NAD(P)H dehydrogenase [quinone] 1 (Homo sapiens) (P15559 whole entry): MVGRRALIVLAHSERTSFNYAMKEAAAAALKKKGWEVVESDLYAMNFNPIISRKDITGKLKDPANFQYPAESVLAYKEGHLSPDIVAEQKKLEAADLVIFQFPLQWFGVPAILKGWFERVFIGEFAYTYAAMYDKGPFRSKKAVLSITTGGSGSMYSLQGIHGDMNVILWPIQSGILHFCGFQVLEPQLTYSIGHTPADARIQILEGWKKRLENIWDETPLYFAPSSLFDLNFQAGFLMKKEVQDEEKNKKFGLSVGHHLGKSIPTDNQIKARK
Summary of the method: (§2)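 Cultured cells were exposed for 24 h to compound at half its IC50. Transcription of H3, TP53, CDKN1A, BAX and BCL-2 was quantified by real-time RT-qPCR with SYBR Green as mRNA copy numbers and compared with untreated control. The BAX/BCL-2 ratio was calculated from the mRNA copies.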

MCF7 [5] = experiment: Induction of apoptosis in human MCF7 cells assessed as increase in BAX/Bcl2 expression at 0.5 times of IC50 incubated for 24 hrs by RT-PCR; type: functional, cell-based; summary of the method: as §2
[6] = molecular target: NAD(P)H dehydrogenase [quinone] 1 (Homo sapiens) (UniProt P15559); experiment: Inhibition of NQO1 in human C32 cells assessed as decrease in histone H3 expression at 0.5 times of IC50 incubated for 24 hrs by RT-PCR; type: cell-based; summary of the method: as §2
A549 [7] = experiment: Induction of apoptosis in human A549 cells assessed as increase in BAX/Bcl2 expression at 0.5 times of IC50 incubated for 24 hrs by RT-PCR; type: functional, cell-based; summary of the method: as §2
[8] = molecular target: NAD(P)H dehydrogenase [quinone] 1 (Homo sapiens) (UniProt P15559); experiment: Inhibition of NQO1 in human MCF7 cells assessed as decrease in histone H3 expression at 0.5 times of IC50 incubated for 24 hrs by RT-PCR; type: cell-based; summary of the method: as §2
[9] = molecular target: NAD(P)H dehydrogenase [quinone] 1 (Homo sapiens) (UniProt P15559); experiment: Inhibition of NQO1 in human MCF7 cells assessed as increase in TP53 expression at 0.5 times of IC50 incubated for 24 hrs by RT-PCR; type: cell-based; summary of the method: as §2
[10] = molecular target: NAD(P)H dehydrogenase [quinone] 1 (Homo sapiens) (UniProt P15559); experiment: Inhibition of NQO1 in human MCF7 cells assessed as increase in CDKN1A expression at 0.5 times of IC50 incubated for 24 hrs by RT-PCR; type: cell-based; summary of the method: as §2
[11] = molecular target: NAD(P)H dehydrogenase [quinone] 1 (Homo sapiens) (UniProt P15559); experiment: Inhibition of NQO1 in human C32 cells assessed as increase in TP53 expression at 0.5 times of IC50 incubated for 24 hrs by RT-PCR; type: cell-based; summary of the method: as §2
[12] = molecular target: NAD(P)H dehydrogenase [quinone] 1 (Homo sapiens) (UniProt P15559); experiment: Inhibition of NQO1 in human C32 cells assessed as effect on Bcl2 expression at 0.5 times of IC50 incubated for 24 hrs by RT-PCR; type: cell-based; summary of the method: as §2
[13] = molecular target: NAD(P)H dehydrogenase [quinone] 1 (Homo sapiens) (UniProt P15559); experiment: Inhibition of NQO1 in human C32 cells assessed as increase in CDKN1A expression at 0.5 times of IC50 incubated for 24 hrs by RT-PCR; type: cell-based; summary of the method: as §2
[14] = molecular target: NAD(P)H dehydrogenase [quinone] 1 (Homo sapiens) (UniProt P15559); experiment: Inhibition of NQO1 in human A549 cells assessed as increase in TP53 expression at 0.5 times of IC50 incubated for 24 hrs by RT-PCR; type: cell-based; summary of the method: as §2
C32 [15] = experiment: Induction of apoptosis in human C32 cells assessed as increase in BAX/Bcl2 expression at 0.5 times of IC50 incubated for 24 hrs by RT-PCR relative to control; type: functional; summary of the method: as §2
[16] = molecular target: NAD(P)H dehydrogenase [quinone] 1 (Homo sapiens) (UniProt P15559); experiment: Inhibition of NQO1 in human C32 cells assessed as increase in BAX expression at 0.5 times of IC50 incubated for 24 hrs by RT-PCR; type: cell-based; summary of the method: as §2
[17] = molecular target: NAD(P)H dehydrogenase [quinone] 1 (Homo sapiens) (UniProt P15559); experiment: Inhibition of NQO1 in human MCF7 cells assessed as increase in BAX expression at 0.5 times of IC50 incubated for 24 hrs by RT-PCR; type: cell-based; summary of the method: as §2
[18] = molecular target: NAD(P)H dehydrogenase [quinone] 1 (Homo sapiens) (UniProt P15559); experiment: Inhibition of NQO1 in human A549 cells assessed as effect on Bcl2 expression at 0.5 times of IC50 incubated for 24 hrs by RT-PCR; type: cell-based; summary of the method: as §2
[19] = molecular target: NAD(P)H dehydrogenase [quinone] 1 (Homo sapiens) (UniProt P15559); experiment: Inhibition of NQO1 in human A549 cells assessed as increase in BAX expression at 0.5 times of IC50 incubated for 24 hrs by RT-PCR; type: cell-based; summary of the method: as §2
[20] = molecular target: NAD(P)H dehydrogenase [quinone] 1 (Homo sapiens) (UniProt P15559); experiment: Inhibition of NQO1 in human MCF7 cells assessed as effect on Bcl2 expression at 0.5 times of IC50 incubated for 24 hrs by RT-PCR; type: cell-based; summary of the method: as §2
[21] = molecular target: NAD(P)H dehydrogenase [quinone] 1 (Homo sapiens) (UniProt P15559); experiment: Inhibition of NQO1 in human A549 cells assessed as increase in CDKN1A expression at 0.5 times of IC50 incubated for 24 hrs by RT-PCR; type: cell-based; summary of the method: as §2
[22] = Homo sapiens, T47D, 72 h, read-out: IC50
[23] = Homo sapiens, A549, 72 h, read-out: IC50
[24] = Homo sapiens, MDA-MB-231, 72 h, read-out: IC50
[25] = Homo sapiens, C32, 72 h, read-out: IC50
[26] = Homo sapiens, COLO-829, 72 h, read-out: IC50
[27] = Homo sapiens, MCF7, 72 h, read-out: IC50
[28] = Homo sapiens, SNB-19, 72 h, read-out: IC50

| SMILES | IC50 (MDA-MB-231; mda-mb-231) | IC50 (MCF7 [1]; mcf7) | IC50 (SNB-19; snb-19) | IC50 (T47D; [22]) | IC50 (C32 [2]; c32) | IC50 (A549 [3]; [23]) | IC50 (C32 [2]; [25]) | IC50 (COLO-829; [26]) | IC50 (MCF7 [1]; [27]) | IC50 (SNB-19; [28]) | also measured |
| --- | --- | --- | --- | --- | --- | --- | --- | --- | --- | --- | --- |
| C=C(C)[C@@H]1CC[C@]2(COC(C)=O)CC[C@]3(C)[C@H](CC[C@@H]4[C@@]5(C)CC[C@H](OC6=C(Cl)C(=O)c7cccnc7C6=O)C(C)(C)[C@@H]5CC[C@]43C)[C@@H]12 | Not Active | Not Active | Not Active | 86.8 µM | Not Active | 13.5 µM |  |  |  |  | IC50 (COLO-829; colo-829): Not Active |
| C=C(C)[C@@H]1CC[C@]2(COC3=C(Cl)C(=O)c4ccc(C)nc4C3=O)CC[C@]3(C)[C@H](CC[C@@H]4[C@@]5(C)CC[C@H](O)C(C)(C)[C@@H]5CC[C@]43C)[C@@H]12 |  | Not Active | Not Active | 90.4 µM |  | 1.62 µM | 12.7 µM | 1.13 µM |  |  | IC50 (MDA-MB-231; [24]): 11 µM |
| C=C(C)[C@@H]1CC[C@]2(COC3=C(Cl)C(=O)c4cccnc4C3=O)CC[C@]3(C)[C@H](CC[C@@H]4[C@@]5(C)CC[C@H](O)C(C)(C)[C@@H]5CC[C@]43C)[C@@H]12 |  |  | Not Active | 13.2 µM | Not Active | 8.58 µM |  | 95.5 µM | 94.8 µM |  | IC50 (MDA-MB-231; [24]): 80.4 µM |
| C=C(C)[C@@H]1CC[C@]2(COC(C)=O)CC[C@]3(C)[C@H](CC[C@@H]4[C@@]5(C)CC[C@H](OC6=C(Cl)C(=O)c7ccccc7C6=O)C(C)(C)[C@@H]5CC[C@]43C)[C@@H]12 | Not Active |  |  | 12.3 µM |  | 0.77 µM | 1.72 µM | 0.13 µM | 8.72 µM | 7.54 µM | Activity [4]: Active; Activity (MCF7 [5]): Active; Activity [6]: Active; Activity (A549 [7]): Active; Activity [8]: Active; Activity [9]: Active; Activity [10]: Active; Activity [11]: Active; Activity [12]: inactive; Activity [13]: Active; Activity [14]: Active; Ratio (C32 [15]): 4 - 5; Activity [16]: Active; Activity [17]: Active; Activity [18]: inactive; Activity [19]: Active; Activity [20]: inactive; Activity [21]: Active |
| Cc1ccc2c(n1)C(=O)C(Cl)=C(Cl)C2=O | Not Active | Not Active | Not Active |  | Not Active |  |  | 26.4 µM |  |  | IC50 (T47D; t47d): Not Active; IC50 (A549 [3]; a549): Not Active |
| O=C1C(Cl)=C(Cl)C(=O)c2ccccc21 [Dichlon] | Not Active | Not Active | Not Active |  | Not Active |  |  | 37.9 µM |  |  | IC50 (T47D; t47d): Not Active; IC50 (A549 [3]; a549): Not Active |
| C=C(C)[C@@H]1CC[C@]2(COC3=C(Cl)C(=O)c4ccccc4C3=O)CC[C@]3(C)[C@H](CC[C@@H]4[C@@]5(C)CC[C@H](OC(C)=O)C(C)(C)[C@@H]5CC[C@]43C)[C@@H]12 | Not Active |  |  | 12.6 µM |  | 1.15 µM | 13.8 µM | 1.08 µM | 71.4 µM | 3.38 µM |  |
| C=C(C)[C@@H]1CC[C@]2(COC3=C(Cl)C(=O)c4ccccc4C3=O)CC[C@]3(C)[C@H](CC[C@@H]4[C@@]5(C)CC[C@H](O)C(C)(C)[C@@H]5CC[C@]43C)[C@@H]12 | Not Active | Not Active |  | 1.47 µM | Not Active | 10.6 µM |  |  |  | 9.49 µM | IC50 (COLO-829; colo-829): Not Active |
